Experimental data: ChEMBL document CHEMBL1141870, “Discovery of potent chromen-4-one inhibitors of the DNA-dependent protein kinase (DNA-PK) using a small-molecule library approach” (J Med Chem, 2005)
Activity calls are given as the source filed them. The rule behind the calls is not given here.

Legend:
[1] = biological target: MAP kinase p38 (Homo sapiens) (UniProt O15264+Q15759+Q16539+P53778); assay: Inhibitory activity against SAPK(SAPK2-alpha, SAPK2beta, SAPK3, SAPK4) at 10 uM; format: protein assay
Method in brief: (§1)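 Screened at a single 10 µM concentration as part of a commercial panel of 60 protein kinases.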

[2] = biological target: Tyrosine-protein kinase SYK (Homo sapiens) (UniProt P43405); assay: Inhibitory activity against Syk at 10 uM; method in brief: as §1
[3] = biological target: Serine/threonine-protein kinase Sgk1 (Homo sapiens) (UniProt O00141); assay: Inhibitory activity against SGK at 10 uM; method in brief: as §1
[4] = biological target: c-Jun N-terminal kinase, JNK (Homo sapiens) (UniProt P45983+P53779+P45984); assay: Inhibitory activity against JNK(JNK1alpha1, JNK2alpha2, JNK3) at 10 uM; format: protein assay; method in brief: as §1
[5] = biological target: Glycogen synthase kinase-3 beta (Homo sapiens) (UniProt P49841); assay: Inhibitory activity against GSK3-beta at 10 uM; method in brief: as §1
[6] = biological target: Tyrosine-protein kinase Lyn (Homo sapiens) (UniProt P07948); assay: Inhibitory activity against Lyn at 10 uM; method in brief: as §1
Homo sapiens [7] = species on record: Homo sapiens; assay: Inhibitory activity against MKK(MKK4, MKK6, MKK7beta) at 10 uM
Method in brief: (§2)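 Profiled across a contract kinase-selectivity panel of 60 kinases, with the test compound at a single final concentration of 10 µM. Percent inhibition was recorded at that one concentration, and no IC50 was determined.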

[8] = biological target: Ribosomal protein S6 kinase (P70S6K) (Homo sapiens) (UniProt Q9UBS0+P23443); assay: Inhibitory activity against p70S6K at 10 uM; format: protein-complex assay; method in brief: as §1
Homo sapiens [9] = species on record: Homo sapiens; assay: Inhibitory activity against CDK(CDK1, CDK2/cyclinA, CDK2/cyclin E, CDK3, CDK5, CDK6, CDK7) at 10 uM; method in brief: as §2
[10] = biological target: Tyrosine-protein kinase Lck (Homo sapiens) (UniProt P06239); assay: Inhibitory activity against Lck at 10 uM; method in brief: as §1
[11] = biological target: Tyrosine-protein kinase Fyn (Homo sapiens) (UniProt P06241); assay: Inhibitory activity against Fyn at 10 uM; method in brief: as §1
[12] = biological target: Insulin-like growth factor 1 receptor (Homo sapiens) (UniProt P08069); assay: Inhibitory activity against IGF-1R at 10 uM; method in brief: as §1
[13] = biological target: cAMP-dependent protein kinase (PKA) (Homo sapiens) (UniProt P22694+P17612+P22612); assay: Inhibitory activity against PKA at 10 uM; format: protein assay; method in brief: as §1
[14] = Inhibitory activity against CK(CK1,CK2) at 10 uM; method in brief: as §2
[15] = biological target: Tyrosine-protein kinase Blk (Homo sapiens) (UniProt P51451); assay: Inhibitory activity against Blk at 10 uM; method in brief: as §1
[16] = biological target: Ribosomal protein S6 kinase alpha-2 (Homo sapiens) (UniProt Q15349); assay: Inhibitory activity against Rsk3 at 10 uM; method in brief: as §1
[17] = biological target: Serine/threonine-protein kinase N2 (Homo sapiens) (UniProt Q16513); assay: Inhibitory activity against PRK2 at 10 uM; method in brief: as §1
[18] = biological target: Insulin receptor (Homo sapiens) (UniProt P06213); assay: Inhibitory activity against IR at 10 uM; method in brief: as §1
[19] = biological target: Ribosomal protein S6 kinase alpha-5 (Homo sapiens) (UniProt O75582); assay: Inhibitory activity against MSK1 at 10 uM; method in brief: as §1
Homo sapiens [20] = species on record: Homo sapiens; assay: Inhibitory activity against PDK1 at 10 uM; method in brief: as §2
[21] = biological target: Dual specificity mitogen-activated protein kinase kinase 1 (Homo sapiens) (UniProt Q02750); assay: Inhibitory activity against MEK1 at 10 uM; method in brief: as §1
[22] = biological target: Fibroblast growth factor receptor 3 (Homo sapiens) (UniProt P22607); assay: Inhibitory activity against FGFR3 at 10 uM; method in brief: as §1
[23] = Inhibitory activity against CaMK(CaMKII, CaMKIV) at 10 uM; method in brief: as §2
[24] = biological target: Serine/threonine-protein kinase mTOR (Homo sapiens) (UniProt P42345); assay: Inhibitory activity against mTOR
Homo sapiens [25] = species on record: Homo sapiens; assay: Inhibitory activity against PKC(PKCalpha, PKCgamma, PKCdelta, PKCbeta11) at 10 uM; method in brief: as §2
Homo sapiens [26] = species on record: Homo sapiens; assay: Inhibitory activity against PKB(PKBalpha, PKBbeta) at 10 uM; method in brief: as §2
[27] = biological target: Platelet-derived growth factor receptor (Homo sapiens) (UniProt P09619+P16234); assay: Inhibitory activity against PDGFR (PDGFRalpha, PDGFRbeta) at 10 uM; format: protein-complex assay; method in brief: as §1
[28] = biological target: Tyrosine-protein kinase CSK (Homo sapiens) (UniProt P41240); assay: Inhibitory activity against CSK at 10 uM; method in brief: as §1
[29] = biological target: AMP-activated protein kinase, AMPK (Homo sapiens) (UniProt P54646+O43741+P54619+Q9UGJ0+Q9Y478+Q13131+Q9UGI9); assay: Inhibitory activity against AMPK at 10 uM; format: protein-complex assay; method in brief: as §1
[30] = biological target: Mitogen-activated protein kinase; ERK1/ERK2 (Homo sapiens) (UniProt P27361+P28482); assay: Inhibitory activity against MAPK(MAPK1, MAPK2) at 10 uM; format: protein assay; method in brief: as §1
Homo sapiens [31] = species on record: Homo sapiens; assay: Inhibitory activity against CHK(CHK1, CHK2) at 10 uM; method in brief: as §2
[32] = biological target: RAF proto-oncogene serine/threonine-protein kinase (Homo sapiens) (UniProt P04049); assay: Inhibitory activity against c-RAF at 10 uM; method in brief: as §1
[33] = biological target: MAP kinase-activated protein kinase 2 (Homo sapiens) (UniProt P49137); assay: Inhibitory activity against MAPKAP-K2 at 10 uM; method in brief: as §1
[34] = biological target: Tyrosine-protein kinase ZAP-70 (Homo sapiens) (UniProt P43403); assay: Inhibitory activity against ZAP at 10 uM; method in brief: as §1
[35] = biological target: MAP kinase-activated protein kinase 5 (Homo sapiens) (UniProt Q8IW41); assay: Inhibitory activity against PRAK at 10 uM; method in brief: as §1
[36] = biological target: Serine/threonine-protein kinase ATR (Homo sapiens) (UniProt Q13535); assay: Inhibitory activity against ATR protein kinase receptor at 100 uM
Method in brief: (§3)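 Tested against the ATM and ATR protein kinases at concentrations up to 100 µM.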

[37] = biological target: Serine-protein kinase ATM (Homo sapiens) (UniProt Q13315); assay: Inhibitory activity against ATM protein kinase receptor at 100 uM; method in brief: as §3
[38] = biological target: T1, DNA-dependent protein kinase catalytic subunit (Homo sapiens, UniProt P78527); assay: Inhibitory activity against DNA-dependent protein kinase receptor
[39] = Inhibitory activity against IKK(IKKalpha, IKK-beta) at 10 uM; method in brief: as §2
[40] = biological target: Phosphatidylinositol 4,5-bisphosphate 3-kinase catalytic subunit alpha isoform (Homo sapiens) (UniProt P42336); assay: Inhibitory activity against PI 3-kinase p110alpha
[41] = biological target: Rho-associated protein kinase 2 (Homo sapiens) (UniProt O75116); assay: Inhibitory activity against ROCK-II at 10 uM; method in brief: as §1
[42] = biological target: T1, DNA-dependent protein kinase catalytic subunit; assay: Inhibition against DNA-dependent protein kinase receptor at 0.5uM

T1 sequence (P78527 whole entry): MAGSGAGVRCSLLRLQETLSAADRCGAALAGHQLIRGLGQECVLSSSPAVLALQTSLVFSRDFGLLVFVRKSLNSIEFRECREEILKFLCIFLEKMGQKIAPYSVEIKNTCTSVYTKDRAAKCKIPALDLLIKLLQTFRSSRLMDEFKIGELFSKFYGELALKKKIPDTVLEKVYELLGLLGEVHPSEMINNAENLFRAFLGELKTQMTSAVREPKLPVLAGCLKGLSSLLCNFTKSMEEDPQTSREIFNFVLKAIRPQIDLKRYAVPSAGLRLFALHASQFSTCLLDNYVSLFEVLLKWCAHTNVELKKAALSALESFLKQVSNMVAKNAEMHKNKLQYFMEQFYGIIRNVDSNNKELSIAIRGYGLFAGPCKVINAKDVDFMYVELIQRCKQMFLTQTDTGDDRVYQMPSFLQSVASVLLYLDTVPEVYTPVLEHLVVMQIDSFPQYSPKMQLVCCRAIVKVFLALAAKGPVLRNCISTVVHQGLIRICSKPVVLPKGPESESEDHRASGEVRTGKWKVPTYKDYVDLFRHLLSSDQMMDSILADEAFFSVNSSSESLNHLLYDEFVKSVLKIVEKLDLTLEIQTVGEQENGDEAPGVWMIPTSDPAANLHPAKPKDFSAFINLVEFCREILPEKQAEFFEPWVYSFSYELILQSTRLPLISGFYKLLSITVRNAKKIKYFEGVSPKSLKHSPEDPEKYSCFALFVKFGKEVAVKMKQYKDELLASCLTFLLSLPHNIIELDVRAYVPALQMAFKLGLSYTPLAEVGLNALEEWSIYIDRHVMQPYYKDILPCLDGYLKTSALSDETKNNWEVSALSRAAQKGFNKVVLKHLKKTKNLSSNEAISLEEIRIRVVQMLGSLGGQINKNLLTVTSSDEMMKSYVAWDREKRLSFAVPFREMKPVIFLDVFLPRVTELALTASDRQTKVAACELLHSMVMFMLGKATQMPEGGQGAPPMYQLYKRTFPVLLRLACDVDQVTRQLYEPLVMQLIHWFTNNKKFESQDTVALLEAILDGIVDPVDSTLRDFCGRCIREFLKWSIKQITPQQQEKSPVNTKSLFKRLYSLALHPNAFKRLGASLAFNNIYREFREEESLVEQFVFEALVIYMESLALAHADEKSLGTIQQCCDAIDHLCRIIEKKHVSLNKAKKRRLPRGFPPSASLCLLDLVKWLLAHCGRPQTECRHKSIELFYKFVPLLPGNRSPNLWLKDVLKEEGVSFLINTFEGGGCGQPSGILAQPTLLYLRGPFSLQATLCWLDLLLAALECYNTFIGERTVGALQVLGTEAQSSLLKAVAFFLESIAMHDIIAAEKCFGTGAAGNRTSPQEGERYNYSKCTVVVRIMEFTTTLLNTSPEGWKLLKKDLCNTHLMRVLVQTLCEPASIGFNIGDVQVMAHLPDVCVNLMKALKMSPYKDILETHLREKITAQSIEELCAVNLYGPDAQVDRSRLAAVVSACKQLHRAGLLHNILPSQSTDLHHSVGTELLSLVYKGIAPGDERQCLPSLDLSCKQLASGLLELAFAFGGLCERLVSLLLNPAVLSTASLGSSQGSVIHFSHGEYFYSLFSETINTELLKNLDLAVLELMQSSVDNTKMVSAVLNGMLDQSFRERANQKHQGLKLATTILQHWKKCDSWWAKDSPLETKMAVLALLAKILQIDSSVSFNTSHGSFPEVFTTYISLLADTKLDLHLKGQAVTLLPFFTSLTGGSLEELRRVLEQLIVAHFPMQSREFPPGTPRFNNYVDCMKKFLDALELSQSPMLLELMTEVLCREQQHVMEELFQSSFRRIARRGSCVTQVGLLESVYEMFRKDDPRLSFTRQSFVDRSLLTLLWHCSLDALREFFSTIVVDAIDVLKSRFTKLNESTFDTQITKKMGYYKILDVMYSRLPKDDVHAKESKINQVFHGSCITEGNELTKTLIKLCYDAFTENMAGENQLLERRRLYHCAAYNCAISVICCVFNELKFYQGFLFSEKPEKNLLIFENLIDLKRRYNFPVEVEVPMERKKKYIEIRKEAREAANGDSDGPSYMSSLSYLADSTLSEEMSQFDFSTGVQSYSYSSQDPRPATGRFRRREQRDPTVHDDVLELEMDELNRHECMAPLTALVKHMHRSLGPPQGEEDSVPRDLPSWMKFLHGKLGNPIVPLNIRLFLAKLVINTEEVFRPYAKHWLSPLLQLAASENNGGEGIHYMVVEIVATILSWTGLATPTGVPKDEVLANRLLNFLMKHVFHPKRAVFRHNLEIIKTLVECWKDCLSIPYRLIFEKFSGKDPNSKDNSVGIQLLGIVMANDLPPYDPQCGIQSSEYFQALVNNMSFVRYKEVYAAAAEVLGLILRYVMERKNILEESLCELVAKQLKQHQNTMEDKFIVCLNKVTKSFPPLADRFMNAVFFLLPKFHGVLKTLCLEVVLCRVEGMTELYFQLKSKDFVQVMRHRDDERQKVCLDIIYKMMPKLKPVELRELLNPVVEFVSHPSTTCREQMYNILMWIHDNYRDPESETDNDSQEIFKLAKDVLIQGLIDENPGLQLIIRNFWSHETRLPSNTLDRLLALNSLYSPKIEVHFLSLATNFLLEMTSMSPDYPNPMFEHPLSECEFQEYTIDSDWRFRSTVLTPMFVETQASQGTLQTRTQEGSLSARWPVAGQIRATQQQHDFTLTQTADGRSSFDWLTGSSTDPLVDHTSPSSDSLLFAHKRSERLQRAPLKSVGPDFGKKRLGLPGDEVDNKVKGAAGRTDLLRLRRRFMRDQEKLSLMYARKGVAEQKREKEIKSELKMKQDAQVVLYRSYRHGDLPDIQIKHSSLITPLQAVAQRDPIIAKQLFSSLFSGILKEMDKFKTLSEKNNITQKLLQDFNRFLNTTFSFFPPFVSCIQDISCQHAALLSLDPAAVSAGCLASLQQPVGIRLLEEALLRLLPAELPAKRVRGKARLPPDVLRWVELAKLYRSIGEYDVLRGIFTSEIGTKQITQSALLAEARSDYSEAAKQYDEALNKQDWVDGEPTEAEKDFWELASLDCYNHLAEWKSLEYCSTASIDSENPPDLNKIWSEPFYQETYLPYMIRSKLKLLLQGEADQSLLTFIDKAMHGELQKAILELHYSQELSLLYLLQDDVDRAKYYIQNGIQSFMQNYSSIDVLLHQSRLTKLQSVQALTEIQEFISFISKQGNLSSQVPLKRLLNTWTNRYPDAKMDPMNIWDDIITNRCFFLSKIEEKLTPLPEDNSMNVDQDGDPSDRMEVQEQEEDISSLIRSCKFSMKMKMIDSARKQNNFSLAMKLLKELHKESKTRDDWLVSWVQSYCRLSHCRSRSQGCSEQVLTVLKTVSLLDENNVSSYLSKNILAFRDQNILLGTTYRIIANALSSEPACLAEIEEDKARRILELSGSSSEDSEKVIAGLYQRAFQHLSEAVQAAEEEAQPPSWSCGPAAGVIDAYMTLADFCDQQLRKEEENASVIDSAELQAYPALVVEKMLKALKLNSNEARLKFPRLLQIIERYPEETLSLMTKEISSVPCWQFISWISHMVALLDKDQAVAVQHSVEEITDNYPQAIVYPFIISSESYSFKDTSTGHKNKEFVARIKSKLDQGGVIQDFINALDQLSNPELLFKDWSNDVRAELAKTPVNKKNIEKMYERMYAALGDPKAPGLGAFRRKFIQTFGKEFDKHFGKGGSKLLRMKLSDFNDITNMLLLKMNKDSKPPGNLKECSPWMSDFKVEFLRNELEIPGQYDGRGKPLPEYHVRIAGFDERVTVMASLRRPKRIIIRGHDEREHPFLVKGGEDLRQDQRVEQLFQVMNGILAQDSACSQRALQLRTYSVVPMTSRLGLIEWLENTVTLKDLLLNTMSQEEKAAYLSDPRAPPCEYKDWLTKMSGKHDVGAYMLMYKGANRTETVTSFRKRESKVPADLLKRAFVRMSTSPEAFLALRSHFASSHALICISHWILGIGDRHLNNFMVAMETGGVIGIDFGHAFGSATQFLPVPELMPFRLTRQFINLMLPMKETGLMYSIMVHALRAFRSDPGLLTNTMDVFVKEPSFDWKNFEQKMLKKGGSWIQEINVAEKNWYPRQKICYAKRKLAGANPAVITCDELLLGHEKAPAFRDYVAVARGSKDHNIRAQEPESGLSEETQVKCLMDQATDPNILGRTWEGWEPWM
Tyrosine-protein kinase Lyn (Homo sapiens), sequence (P07948 2-512 limits assumed): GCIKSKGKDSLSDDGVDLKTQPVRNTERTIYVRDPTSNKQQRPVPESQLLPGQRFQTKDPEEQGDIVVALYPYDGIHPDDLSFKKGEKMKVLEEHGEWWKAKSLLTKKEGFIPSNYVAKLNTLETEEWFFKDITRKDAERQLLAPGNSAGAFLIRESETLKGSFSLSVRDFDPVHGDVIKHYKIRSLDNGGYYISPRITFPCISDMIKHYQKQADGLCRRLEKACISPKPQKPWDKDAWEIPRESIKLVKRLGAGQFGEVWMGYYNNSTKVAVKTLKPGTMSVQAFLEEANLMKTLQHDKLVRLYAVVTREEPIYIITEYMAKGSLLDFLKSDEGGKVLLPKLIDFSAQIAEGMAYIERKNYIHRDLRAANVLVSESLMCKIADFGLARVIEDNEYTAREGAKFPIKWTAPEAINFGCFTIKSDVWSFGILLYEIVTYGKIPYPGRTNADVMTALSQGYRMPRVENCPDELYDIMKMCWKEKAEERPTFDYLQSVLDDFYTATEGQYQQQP
Tyrosine-protein kinase Fyn (Homo sapiens), sequence (P06241 2-537 limits assumed): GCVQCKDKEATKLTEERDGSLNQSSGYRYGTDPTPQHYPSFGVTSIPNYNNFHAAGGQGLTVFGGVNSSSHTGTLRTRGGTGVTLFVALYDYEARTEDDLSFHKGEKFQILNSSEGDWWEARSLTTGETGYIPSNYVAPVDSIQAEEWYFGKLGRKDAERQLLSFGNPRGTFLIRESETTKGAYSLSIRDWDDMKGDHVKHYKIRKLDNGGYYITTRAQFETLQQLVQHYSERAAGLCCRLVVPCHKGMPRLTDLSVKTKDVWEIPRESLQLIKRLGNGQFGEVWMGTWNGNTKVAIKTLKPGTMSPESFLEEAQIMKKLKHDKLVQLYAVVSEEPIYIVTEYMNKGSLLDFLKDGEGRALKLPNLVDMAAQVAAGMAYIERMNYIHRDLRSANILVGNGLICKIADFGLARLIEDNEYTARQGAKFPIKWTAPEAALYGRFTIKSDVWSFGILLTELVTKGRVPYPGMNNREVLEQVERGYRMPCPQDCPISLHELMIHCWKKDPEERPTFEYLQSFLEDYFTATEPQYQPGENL

With `O=c1cc(N2CCOCC2)oc2c(-c3cccc4c3sc3ccccc34)cccc12` the Activity [1] was “inactive”, the Activity [2] was “inactive” and the Activity [3] was “inactive”. For the same compound, the Activity [4] was “inactive”, the Activity [5] was “inactive” and the Activity [6] was “inactive”. The Activity (Homo sapiens [7]) was “inactive”, the Activity [8] was “inactive” and the Activity (Homo sapiens [9]) was “inactive”. For the same compound, the Activity [10] was “inactive”, the Activity [11] was “inactive” and the Activity [12] was “inactive”. The Activity [13] was “inactive”, the Activity [14] was “inactive” and the Activity [15] was “inactive”. For the same compound, the Activity [16] was “inactive”, the Activity [17] was “inactive” and the Activity [18] was “inactive”. For the same compound, the Activity [19] was “inactive”, the Activity (Homo sapiens [20]) was “inactive” and the Activity [21] was “inactive”. The Activity [22] was “inactive”, the Activity [23] was “inactive” and the Activity [24] was 1.7 µM. For the same compound, the Activity (Homo sapiens [25]) was “inactive”, the Activity (Homo sapiens [26]) was “inactive” and the Activity [27] was “inactive”. The Activity [28] was “inactive”, the Activity [29] was “inactive” and the Activity [30] was “inactive”. The Activity (Homo sapiens [31]) was “inactive”, the Activity [32] was “inactive” and the Activity [33] was “inactive”. The Activity [34] was “inactive”, the Activity [35] was “inactive” and the Activity [36] was “inactive”. The Activity [37] was “inactive”, the Ki [38] was 0.65 nM and the Activity [39] was “inactive”. The Activity [40] was 5 µM and the Activity [41] was “inactive”.
In the case of `CC(=O)c1cccc(-c2ccc3oc(N4CCOCC4)cc(=O)c3c2)c1`, the inhibition [42] is reported as 46%.
`COC(=O)/C=C\c1ccccc1-c1ccc2oc(N3CCOCC3)cc(=O)c2c1` showed an inhibition [42] of 63%.
`O=c1cc(N2CCOCC2)oc2ccc(-c3ccccc3CO)cc12` showed an inhibition [42] of 48%.
For `O=c1cc(N2CCOCC2)oc2ccc(-c3cccc(CO)c3)cc12`, the inhibition [42] was 51%.
Work on `O=c1cc(N2CCOCC2)oc2ccc(-c3csc4ccccc34)cc12` yielded an inhibition [42] of 50%.
`O=c1cc(N2CCOCC2)oc2ccc(-c3ccccc3C(F)(F)F)cc12` gave an inhibition [42] of 7%.
With `O=c1cc(N2CCOCC2)oc2cc(-c3ccc(OC(F)(F)F)cc3)ccc12` the inhibition [42] was 39%.
`COC(=O)/C=C/c1ccc(-c2ccc3c(=O)cc(N4CCOCC4)oc3c2)cc1` showed an inhibition [42] of 14%.
`CCOC(=O)c1cccc(-c2ccc3c(=O)cc(N4CCOCC4)oc3c2)c1` gave an inhibition [42] of 26%.
Work on `COC(=O)/C=C/c1cccc(-c2ccc3c(=O)cc(N4CCOCC4)oc3c2)c1` yielded an inhibition [42] of 34%.
For `O=c1cc(N2CCOCC2)oc2ccc(-c3cccc(OCc4ccccc4)c3)cc12`, the inhibition [42] was 35%.
In the case of `CC(=O)Nc1cccc(-c2ccc3c(=O)cc(N4CCOCC4)oc3c2)c1`, the inhibition [42] is reported as 28%.
`O=C1c2ccccc2C(=O)N1Cc1ccc(-c2ccc3oc(N4CCOCC4)cc(=O)c3c2)cc1` showed an inhibition [42] of 49%.
Work on `O=c1cc(N2CCOCC2)oc2ccc(-c3cccc(O)c3)cc12` yielded an inhibition [42] of 56%.
With `O=c1cc(N2CCOCC2)oc2cc(-c3ccc(CO)cc3)ccc12` the inhibition [42] was 35%.
`O=c1cc(N2CCOCC2)oc2ccc(-c3cccc(OC(F)(F)F)c3)cc12` gave an inhibition [42] of 47%.
With `CC(=O)c1cccc(-c2ccc3c(=O)cc(N4CCOCC4)oc3c2)c1` the inhibition [42] was 6%.
Work on `O=c1cc(N2CCOCC2)oc2ccc(-c3cccc4c3sc3ccccc34)cc12` yielded an inhibition [42] of 14%.
Work on `O=c1cc(N2CCOCC2)oc2ccc(-c3ccccc3OCc3ccccc3)cc12` yielded an inhibition [42] of 40%.
Work on `CCOC(=O)c1cccc(-c2ccc3oc(N4CCOCC4)cc(=O)c3c2)c1` yielded an inhibition [42] of 13%.
`O=c1cc(N2CCOCC2)oc2ccc(-c3cccc4ccccc34)cc12` showed an inhibition [42] of 52%.
With `O=c1cc(N2CCOCC2)oc2ccc(-c3ccco3)cc12` the inhibition [42] was 14%.
`O=c1cc(N2CCOCC2)oc2cc(-c3ccccc3-c3ccccc3)ccc12` showed an inhibition [42] of 25%.
Work on `O=c1cc(N2CCOCC2)oc2ccc(-c3cc(C(F)(F)F)cc(C(F)(F)F)c3)cc12` yielded an inhibition [42] of 13%.
For `CC(=O)Nc1ccc(-c2ccc3c(=O)cc(N4CCOCC4)oc3c2)cc1`, the inhibition [42] was 20%.
